Experimental findings from ChEMBL document CHEMBL1125344, “(Pyridylcyanomethyl)piperazines as orally active PAF antagonists” (J Med Chem, 1992) are described below.

Assay [1] has as its target Platelet-activating factor receptor (Mus musculus) (UniProt Q62035). Put plainly: Oral dose required to inhibit PAF-induced mortality (PAF-Antagonistic activity)in mice by 50%. The assay is classed as functional. The following applies: Mus sp. A digest of the protocol:
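Male Swiss mice, 22-26 g, in groups of 10. Compound or saline given po (20 mL/kg) 60 min before C18-PAF 100 µg/kg plus propranolol 1 mg/kg by tail vein. ID50 from percent inhibition of mortality versus controls.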

The target in assay [2] is Platelet-activating factor receptor (Rattus norvegicus) (UniProt P46002). The assay can be described thus: Dose required to inhibit PAF-induced hypotension (PAF-Antagonistic activity) in normotensive rats by 50%. The format is functional. The method in brief:
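Male Sprague-Dawley rats, 180-220 g, anesthetized with sodium pentobarbital ip. Carotid blood pressure recorded. Compound given iv in saline (1 mL/kg) via femoral vein 3 min before PAF 0.5 µg/kg iv; vehicle controls. ID50 by linear regression of one curve of at least four doses, each the mean % inhibition from two or more experiments.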

Platelet-activating factor receptor (Rattus norvegicus), sequence (P46002 whole entry): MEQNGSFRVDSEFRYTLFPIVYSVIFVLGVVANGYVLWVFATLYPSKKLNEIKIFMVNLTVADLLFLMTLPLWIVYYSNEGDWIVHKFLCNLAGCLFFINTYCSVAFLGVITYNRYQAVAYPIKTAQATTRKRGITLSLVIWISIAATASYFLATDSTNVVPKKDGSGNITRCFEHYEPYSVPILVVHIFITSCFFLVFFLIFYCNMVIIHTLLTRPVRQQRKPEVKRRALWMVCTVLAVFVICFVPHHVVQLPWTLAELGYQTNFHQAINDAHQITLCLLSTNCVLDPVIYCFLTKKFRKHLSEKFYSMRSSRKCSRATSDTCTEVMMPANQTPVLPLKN
Platelet-activating factor receptor (Mus musculus), sequence (Q62035 whole entry): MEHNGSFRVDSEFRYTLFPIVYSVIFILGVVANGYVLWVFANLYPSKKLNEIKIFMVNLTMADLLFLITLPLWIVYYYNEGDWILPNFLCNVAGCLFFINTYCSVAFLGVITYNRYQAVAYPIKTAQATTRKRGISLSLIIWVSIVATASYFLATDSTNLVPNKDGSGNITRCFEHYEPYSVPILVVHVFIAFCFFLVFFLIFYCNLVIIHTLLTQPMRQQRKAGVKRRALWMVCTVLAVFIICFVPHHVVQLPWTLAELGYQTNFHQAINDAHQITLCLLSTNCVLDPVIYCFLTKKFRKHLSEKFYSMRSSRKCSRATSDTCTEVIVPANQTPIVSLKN

For `N#CC(c1cccnc1)N1CCN(C(=O)/C=C/c2ccccc2)CC1` (stereo not given), the ID50 in assay [1] amounted to 100 mg/kg; in assay [2], 0.24 mg/kg. Regarding `N#CC(c1cccnc1)N1CCN(CCNC(=O)C(c2ccccc2)c2ccccc2)CC1` (stereo not given), the values for the ID50 in assay [1] and in assay [2] were 50 mg/kg and 0.29 mg/kg, respectively. As to `N#CC(CN1CCN(C(=O)C(c2ccccc2)c2ccccc2)CC1)c1cccnc1` (stereo not given), the ID50 in assay [2] was more than 5 mg/kg. As to `CN(CC(=O)N1CCN(C(C#N)c2cccnc2)CC1)C(c1ccccc1)c1ccccc1` (stereo not given), the ID50 in assay [1] was determined as 4.6 mg/kg; in assay [2], 0.33 mg/kg. On the same counts, the results for `N#CC(c1ccncc1)N1CCN(C(=O)CC(O)(c2ccccc2)c2ccccc2)CC1` (stereo not given) are 7.7 mg/kg and 0.061 mg/kg.

With `N#CC(c1cccnc1)N1CCN(CCC(c2ccccc2)c2ccccc2)CC1` (stereo not given), the ID50 in assay [1] is 15 mg/kg; in assay [2], 3.1 mg/kg.

For the compound `COc1cc(C(=O)N2CCN(C(C#N)c3cccnc3)CC2)cc(OC)c1OC` (stereo not given), the ID50 in assay [1] is more than 100 mg/kg; in assay [2] it was 4.4 mg/kg. On the same counts, the results for `N#CC(c1cccnc1)N1CCN(C(=O)CNC(Cc2ccccc2)c2ccccc2)CC1` (stereo not given) are more than 10 mg/kg and 0.38 mg/kg. On the same counts, the results for `N#CC(c1cccnc1)N1CCN(C(=O)CC(O)(c2ccccc2)c2ccccc2)CC1` (stereo not given) are 4.7 mg/kg and 0.061 mg/kg. On to `N#CC1(Nc2cccnc2)CCN(C(=O)CC(c2ccccc2)c2ccccc2)CC1`, for which the values for the ID50 in assay [1] and in assay [2] were 12 mg/kg and 0.04 mg/kg, respectively.

As for `N#CC(c1cccnc1)N1CCN(C(=O)C=C(c2ccccc2)c2ccccc2)CC1` (stereo not given), the ID50 in assay [1] was 50 mg/kg; in assay [2], 0.049 mg/kg.

In the case of `N#CC(c1ccncc1)N1CCN(C(=O)CC(c2ccccc2)c2ccccc2)CC1` (stereo not given), the ID50 was determined as 7.3 mg/kg in assay [1] and 0.041 mg/kg in assay [2]. In turn, `CN(CC(=O)N1CCN(C(C#N)c2cccnc2)CC1)c1ccccc1` (stereo not given) yielded an ID50 in assay [2] of 2.2 mg/kg.

For `COc1cc(CCC(=O)N2CCN(C(C#N)c3cccnc3)CC2)cc(OC)c1OC` (stereo not given), the ID50 in assay [1] came to 100 mg/kg; in assay [2], 2 mg/kg.

Regarding `N#CC(c1cccnc1)N1CCN(C(=O)C(Cc2ccccc2)c2ccccc2)CC1` (stereo not given), the ID50 in assay [1] was more than 50 mg/kg; in assay [2], 0.12 mg/kg. On to `N#CC(c1cccnc1)N1CCN(CCNC(=O)CC(c2ccccc2)c2ccccc2)CC1` (stereo not given), for which, in assay [2], the ID50 stood at 2.2 mg/kg. Regarding `O=C(C(c1ccccc1)c1ccccc1)N1CCN(Cc2cccnc2)CC1`, in assay [2], the ID50 turned out to be 2.7 mg/kg. Still for that read-out and setting: then `CN(CCCc1ccccc1)CC(=O)N1CCN(C(C#N)c2cccnc2)CC1` (stereo not given), with more than 5 mg/kg; and `CC(C)(C)C(=O)N1CCN(C(C#N)c2cccnc2)CC1` (stereo not given), with more than 5 mg/kg; and `COc1cc(C(=O)N2CCN(C(C#N)c3ccccn3)CC2)cc(OC)c1OC` (stereo not given), with more than 5 mg/kg. The same measure, in the same setting: then `N#CC(c1cccnc1)N1CCN(C(=O)CNc2cccc3ccccc23)CC1` (stereo not given), with 2.5 mg/kg. On the same count and under the same terms, then `N#CC(c1cccnc1)N1CCN(C(=O)c2ccccc2)CC1` (stereo not given), with more than 5 mg/kg.

For `NC(=O)C(c1cccnc1)N1CCN(C(=O)C(c2ccccc2)c2ccccc2)CC1` (stereo not given), the ID50 in assay [2] was more than 5 mg/kg. The same measure, in the same setting: then `Cn1ccc(C(C#N)N2CCN(C(=O)CC(c3ccccc3)c3ccccc3)CC2)c1` (stereo not given), with 4.2 mg/kg. Same read-out and setting: as for `COc1cc(CCC(=O)N2CCN(C(=O)c3cc(OC)c(OC)c(OC)c3)CC2)cc(OC)c1OC`, the figure is more than 5 mg/kg.

`CCCCCCCCCCCCCCCC(=O)N1CCN(C(C#N)c2cccnc2)CC1` (stereo not given) yielded an ID50 in assay [2] of more than 5 mg/kg.

In turn, `N#CC(c1cccnc1)N1CCN(C(=O)C(CCc2ccccc2)c2ccccc2)CC1` (stereo not given) yielded an ID50 in assay [2] of 0.73 mg/kg. On the same count and under the same terms, as for `O=C(CC(c1ccccc1)c1ccccc1)N1CCC(Nc2cccnc2)CC1`, the figure is 2.4 mg/kg; as for `O=C(c1cccnc1)N1CCN(C(=O)C(c2ccccc2)c2ccccc2)CC1`, more than 5 mg/kg. Take `Cn1cc(C(C#N)N2CCN(C(=O)CC(c3ccccc3)c3ccccc3)CC2)c2ccccc21` (stereo not given): the ID50 in assay [2] was more than 5 mg/kg. In assay [2], `N#CC(c1cccnc1)N1CCC(OC(=O)CC(c2ccccc2)c2ccccc2)CC1` (stereo not given) had an ID50 of more than 5 mg/kg. Still for that read-out and setting: as for `O=C(C(c1ccccc1)c1ccccc1)N1CC[N+]([O-])(Cc2cccnc2)CC1`, the figure is more than 5 mg/kg.
